Test results published in the array DNA melting data of Ke et al. (doi:10.1101/2024.01.08.574731).

Tests used:
[1] = folding enthalpy; higher = less favourable; fluorescence melt of hairpins on a sequencing array, two-state fit; settings: sodium 0.088 M
How it was run: (§1)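 In 50 mM Na-HEPES pH 8.0 containing 25 mM NaCl, hairpins from the library on a sequenced MiSeq flow cell were imaged for Cy3 fluorescence at 2.5 °C steps up to 60 °C, with Cy3 and quencher oligos annealed. After normalisation to pre-quench Cy3 and to control constructs, two-state fits with bootstrapping gave melting temperature and folding enthalpy. Four replicates were combined by inverse-variance weighting, and fitted temperatures were shifted up by 9.35 °C to match UV melts.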

[2] = melting temperature; fluorescence melt of hairpins on a sequencing array, two-state fit, raised by 9.35 °C to match UV melts; settings: sodium 0.088 M
How it was run: as §1

Row | Sequence | folding enthalpy [1] [kcal/mol] | Tm [2] [°C]
1 | GCTTGTACGAAAGTAAGC (((..(((....)))))) | -24.9 | 37.7
2 | GCTTGTCCGAAAGGAAGC (((..(((....)))))) | -17.7 | 36.1
3 | GCTTGTCGAAAGACCAGC (((.(((....))).))) | -26.7 | 47.9
4 | GCTTGTGGAAACACAAAC (.(((((....))))).) | -13.8 | 36.3
5 | GCTTTACGAAAGTACAGC (((.(((....))).))) | -28.6 | 44.8
6 | GCTTTACGAAAGTATAGC (((.(((....))).))) | -34.1 | 47
7 | GCTTTAGGAAACTGAAGC ((((.((....)).)))) | -30.1 | 42.4
8 | GCTTTCACGAAAGTGAGC (((..(((....)))))) | -11.2 | 33.8
9 | GCTTTCGAAAGAACGAGC ((((((....)))..))) | -15.1 | 28.9
10 | GCTTTCGCGAAAGCGAGC (((..(((....)))))) | -10.6 | 48.9
11 | GCTTTCTCGAAAGAGAGC (((..(((....)))))) | -17.8 | 33
12 | GCTTTGCGAAAGCACGGC ((..(((....)))..)) | -16.6 | 41.7
13 | GCTTTGCGAAAGCAGCGC ((..(((....)))..)) | -16.7 | 48.6
14 | GCTTTGCGAAAGCCAAGC ((((.((....)).)))) | -23 | 52.6
15 | GCTTTGCGAAAGCGATGC ((.(.((....)).).)) | -19.2 | 46.5
16 | GCTTTGCGAAAGCGGAGC (((..((....))..))) | -17.3 | 53.6
17 | GCTTTGCGAAAGCGTAGC (((..((....))..))) | -19.6 | 37.2
18 | GCTTTGCGAAAGCTTAGC (((..((....))..))) | -16.7 | 55.2
19 | GCTTTGGGAAACCAAAAC (.(((((....))))).) | -19.8 | 31.3
20 | GCTTTTCCGAAAGGAAGC (((..(((....)))))) | -10.7 | 33.7
21 | GCTTTTGCGAAAGCAAGC (((..(((....)))))) | -10.3 | 35
22 | GGAAAAGGAAACTTTCCC ((.((((....)))).)) | -13.1 | 27.8
23 | GGAAAAGGAAACTTTTTC (.(((((....))))).) | -20.6 | 33

Row | Sequence | folding enthalpy [1] [kcal/mol] | Tm [2] [°C]
24 | GGAAACCGAAAGGTATCC (((.(((....))).))) | -22.7 | 48.4
25 | GGAAACGAAAGTTATCC ((((((....))).))) | -12.1 | 31.9
26 | GGAAACGAAAGTTCTCC ((((((....))).))) | -16.8 | 35.8
27 | GGAAACGAAAGTTTATCC ((((((....)))..))) | -12.3 | 25.6
28 | GGAAACGAAAGTTTTTCC ((((((....)))..))) | -10.8 | 30.6
29 | GGAAACGGAAACGTCTCC (((.(((....))).))) | -23.6 | 37.2
30 | GGAAAGCGAAAGCTTCC (((.(((....)))))) | -18.1 | 53.7
31 | GGAAAGGAAACTTTCC ((((((....)))))) | -29.9 | 50
32 | GGAAAGGGAAACCCTTCC ((((.((....)).)))) | -23.1 | 40
33 | GGAAATACGAAAGTATCC (((..(((....)))))) | -11.3 | 30.8
34 | GGAAATGGAAACATCTCC (((.(((....))).))) | -9.93 | 25.1
35 | GGAAATGGAAACATTTTC (.(((((....))))).) | -33.7 | 38.5
36 | GGAAATGGAAACGTTTCC (((((.(....).))))) | -19.2 | 44.1
37 | GGAACACCGAAAGGTTCC (((..(((....)))))) | -18.4 | 42.2
38 | GGAACAGGAAACTATTCC ((((.((....)).)))) | -13.4 | 24.7
39 | GGAACCGAAAGGTCATCC ((((((....)))..))) | -10.8 | 28.6
40 | GGAACCGAAAGGTGATCC ((((((....)))..))) | -14 | 42.8
41 | GGAACCGAAAGGTGGTCC ((((((....)))..))) | -14.7 | 35.4
42 | GGAACCGGAAACGGTTTC (.(((((....))))).) | -21.3 | 54.5
43 | GGAACGCCGAAAGGCTCC (((..(((....)))))) | -9.39 | 33
44 | GGAACTGAAAAGTTCC ((((((....)))))) | -38.3 | 56.4
45 | GGAACTGGAAACAGCTCC (((.(((....))).))) | -28.5 | 42.5
46 | GGAAGCACGAAAGTGTCC (((..(((....)))))) | -13.1 | 31.5

Row | Sequence | folding enthalpy [1] [kcal/mol] | Tm [2] [°C]
47 | GGAAGCGAAAGCTACTCC ((((((....)))..))) | -13.3 | 30.8
48 | GGAAGCGAAAGCTAGTCC ((((((....)))..))) | -9.98 | 25.8
49 | GGAAGCGAAAGCTTCTCC ((((((....)))..))) | -9.47 | 53.3
50 | GGAAGGCGAAAGCCGTCC (((.(((....))).))) | -15.5 | 58
51 | GGAAGGCGAAAGCCTCC (((.(((....)))))) | -14.1 | 56.9
52 | GGAAGGGGAAACCCTTTC (.(((((....))))).) | -24.2 | 44.7
53 | GGAAGGTCGAAAGACTCC (((..(((....)))))) | -13.8 | 33.1
54 | GGAATACGAAAGTACTCC (((.(((....))).))) | -27.4 | 39.5
55 | GGAATAGAAATATTCC ((((((....)))))) | -29.3 | 41.7
56 | GGAATAGGAAACTATCCC ((.((((....)))).)) | -10.9 | 28
57 | GGAATATCGAAAGATTCC (((..(((....)))))) | -20 | 33.3
58 | GGAATCGAAAGATACTCC ((((((....)))..))) | -9.63 | 24.7
59 | GGAATCGAAAGATATTCC ((((((....)))..))) | -16 | 29.7
60 | GGAATCGAAAGATCTCC ((((((....))).))) | -18.4 | 30.8
61 | GGAATCGAAAGATGTCC ((((((....))).))) | -15.6 | 32.5
62 | GGAATCGAAAGATTGTCC ((((((....)))..))) | -11.1 | 27.2
63 | GGAATCGGAAACGATCCC ((.((((....)))).)) | -25.9 | 45.5
64 | GGAATCTCGAAAGAGTCC (((..(((....)))))) | -18.4 | 33.2
65 | GGAATGCGAAAGCATCC (((.(((....)))))) | -15.9 | 55.5
66 | GGAATGGCGAAAGCCTCC (((..(((....)))))) | -10.2 | 36.7
67 | GGAATGGGAAACCATCCC ((.((((....)))).)) | -24 | 38.6
68 | GGAATGGGAAACTATTCC (((((.(....).))))) | -25.9 | 42.3
69 | GGAATTCCGAAAGGATCC (((..(((....)))))) | -10.9 | 28

Row | Sequence | folding enthalpy [1] [kcal/mol] | Tm [2] [°C]
70 | GGAATTCGAAAGAACTCC (((.(((....))).))) | -28.1 | 36.4
71 | GGAATTGGAAACAATTTC (.(((((....))))).) | -32.8 | 39.5
72 | GGACAAACGAAAGTTTCC (((..(((....)))))) | -9.9 | 25.4
73 | GGACAACCGAAAGGTTCC (((..(((....)))))) | -10.9 | 29.4
74 | GGACAACGAAAGTTATCC (((.(((....))).))) | -29.4 | 40
75 | GGACAACGAAAGTTTCC (((.(((....)))))) | -20.1 | 38.3
76 | GGACACGAAAGTGAGTCC ((((((....)))..))) | -21 | 44.8
77 | GGACACGAAAGTGATTCC ((((((....)))..))) | -14.7 | 31.7
78 | GGACACGAAAGTGCGTCC ((((((....)))..))) | -18.2 | 40.5
79 | GGACACGAAAGTGGCTCC ((((((....)))..))) | -11.8 | 49
80 | GGACACGAAAGTGTGTCC ((((((....)))..))) | -30.6 | 55.5
81 | GGACAGACGAAAGTCTCC (((..(((....)))))) | -10.2 | 30.4
82 | GGACATGGAAACATGTTC (.(((((....))))).) | -27.6 | 47.4
83 | GGACCAGGAAACTGGTTC (.(((((....))))).) | -24.6 | 51.8
84 | GGACCCCCGAAAGGGTCC (((..(((....)))))) | -34.8 | 62.1
85 | GGACCCCGAAAGGGTTCC (((.(((....))).))) | -23.2 | 52.5
86 | GGACCCGAAAGGGAATCC ((((((....)))..))) | -16.7 | 34.6
87 | GGACCCGAAAGGGACTCC ((((((....)))..))) | -13 | 54
88 | GGACCCGAAAGGGCATCC ((((((....)))..))) | -11.7 | 34.2
89 | GGACCCGAAAGGGGCTCC ((((((....)))..))) | -9.41 | 56.5
90 | GGACCCGGAAACGGACCC ((..(((....)))..)) | -13.8 | 32.7
91 | GGACCGCCGAAAGGCTCC (((..(((....)))))) | -10 | 32.2
